Test results published in ChEMBL document CHEMBL1121875, “Retinoic acid analogues with ring modifications. Synthesis and pharmacological activity” (J Med Chem, 1981).

biological target: T1, Ornithine decarboxylase (Mus musculus) (UniProt P00860); experiment: (§1) Percent inhibition of TPA-induced ornithine decarboxylase activity; format: functional; parameters: concentration or dose not given beside the values; conditions: concentration not given here
T1 sequence (whole entry): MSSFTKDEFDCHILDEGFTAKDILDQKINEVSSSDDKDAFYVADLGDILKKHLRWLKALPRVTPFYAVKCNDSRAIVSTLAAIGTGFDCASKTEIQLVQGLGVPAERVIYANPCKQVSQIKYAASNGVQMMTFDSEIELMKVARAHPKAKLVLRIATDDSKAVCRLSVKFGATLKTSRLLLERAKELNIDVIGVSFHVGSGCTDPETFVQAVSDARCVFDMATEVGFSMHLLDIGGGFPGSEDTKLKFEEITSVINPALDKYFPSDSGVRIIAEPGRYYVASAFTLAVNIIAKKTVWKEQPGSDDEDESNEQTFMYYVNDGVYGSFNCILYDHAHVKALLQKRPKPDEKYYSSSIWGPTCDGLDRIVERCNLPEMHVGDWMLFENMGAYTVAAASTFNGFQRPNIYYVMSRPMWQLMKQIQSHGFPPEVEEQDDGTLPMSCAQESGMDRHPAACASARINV
In short: (§2)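 Mouse epidermal ODC was induced by topical TPA on the back skin, with each retinoid applied topically to the back at 1.7 or 17 nmol. Each treatment used 3–6 groups of 3–4 mice. Epidermal ODC activity was measured by a previously described method and reported as % inhibition versus TPA-only controls (mean ± SE).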

inhibition [%] | Structure (SMILES)
64 | CCOC(=O)/C=C(C)/C=C/C=C(C)/C=C/C1CC2CCC1C2 (stereo not drawn)
54 | CCOC(=O)/C=C(C)/C=C/C=C(C)/C=C/C1=CC2CCC1C2 (stereo not drawn)
70 | CCOC(=O)/C=C(C)/C=C/C=C(C)/C=C/C12CC1(C)CCCC2(C)C (stereo not drawn)
80 | CCOC(=O)c1ccc(/C=C(C)/C=C/C23OC2(C)CCCC3(C)C)cc1 (stereo not drawn)
80 | CCOC(=O)c1ccc(/C=C(C)/C=C/C2=C(C)CCCC2(C)C)cc1
80 | CCOC(=O)c1ccc(/C=C(C)/C=C/C23CC2(C)CCCC3(C)C)cc1 (stereo not drawn)
45 | CCOC(=O)\C=C(C)/C=C/C=C(C)/C=C/C12CC1(C)CCCC2(C)C (stereo not drawn)
67 | CCOC(=O)\C=C(C)/C=C/C=C(C)/C=C/C1=C(C)C2(CCC1(C)C)CC2
96 | CC1=C(/C=C/C(C)=C/C=C/C(C)=C\C(=O)O)C(C)(C)CCC1
72 | CCOC(=O)/C=C(C)/C=C/C=C(C)/C=C/C1=C(C)C2(CCC1(C)C)CC2
92 | CC1=C(/C=C/C(C)=C/C=C/C(C)=C/C(=O)O)C(C)(C)CCC1

same assay, conditions: tested as the 2H-labelled form, concentration not given here

inhibition [%] | Structure (SMILES)
90 | CC1=C(/C=C/C(C)=C/C=C/C(C)=C/C(=O)O)C(C)(C)CCC1

biological target: T1, Ornithine decarboxylase (Mus musculus); experiment: as §1; format: functional; conditions: tested as the 2H-labelled form; concentration not given here; in short: as §2

inhibition [%] | Structure (SMILES)
90 | CC1=C(/C=C/C(C)=C/C=C/C(C)=C/C(=O)O)C(C)(C)CCC1
